From ChEMBL document CHEMBL5058577, “EUbOPEN Chemogenomics Library 2 (Multiplex)” (2022)

System: Fibroblast
Assay: Multiplex assay against human fibroblast
Type: toxicity, cell-based
Summary of the method: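 Cells stained live at seeding with Hoechst33342, BioTracker Green Microtubule Cytoskeleton Dye, MitoTracker Red and Annexin V Alexa Fluor 680 were imaged on a CQ1 microscope at 37°C and 5% CO2 after compound addition. Their classification by CellPathfinder machine-learning gating ran from Hoechst high-intensity objects versus normal cells, to healthy, pyknosed or fragmented nuclei among normal cells, to mitotic or apoptotic among pyknosed cells. Tubulin, mitochondrial-mass and membrane-permeability phenotypes are per cents of healthy-nucleus cells.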

[1] = 12 h, 1 µM, compound concentration 1 uM, replicate 1
[2] = 12 h, 1 µM, compound concentration 1 uM, replicate 2
[3] = 12 h, 10 µM, compound concentration 10 uM, replicate 1
[4] = 12 h, 10 µM, compound concentration 10 uM, replicate 2
[5] = 24 h, 1 µM, compound concentration 1 uM, replicate 1
[6] = 24 h, 1 µM, compound concentration 1 uM, replicate 2
[7] = 24 h, 10 µM, compound concentration 10 uM, replicate 1
[8] = 24 h, 10 µM, compound concentration 10 uM, replicate 2
[9] = 48 h, 1 µM, compound concentration 1 uM, replicate 1
[10] = 48 h, 1 µM, compound concentration 1 uM, replicate 2
[11] = 48 h, 10 µM, compound concentration 10 uM, replicate 1
[12] = 48 h, 10 µM, compound concentration 10 uM, replicate 2

CN1CCN(c2ccc(Nc3c4ccccc4nc4ccccc34)cc2)CC1.Cl.Cl.O
Population Apoptotic (%) [1]: 47% | Population Fragmented Nuclei (%) [1]: 15% | Population Healthy Nuclei (%) [1]: 69% | Population Hoechst High Intensity Objects (%) [1]: 1% | Population Membrane Permeable-Phenotype (%) [1]: 0% | Population Mitochondria Different-Phenotype (%) [1]: 3% | Population Mitotic Cells (%) [1]: 52% | Population Normal (%) [1]: 98% | Population Pyknosed Nuclei (%) [1]: 14% | Population Tubulin-Different-Phenotype (%) [1]: 23% | Total Cell Count [1]: 135 | Population Apoptotic (%) [2]: 44% | Population Fragmented Nuclei (%) [2]: 28% | Population Healthy Nuclei (%) [2]: 56% | Population Membrane Permeable-Phenotype (%) [2]: 5% | Population Mitochondria Different-Phenotype (%) [2]: 5% | Population Mitotic Cells (%) [2]: 56% | Population Pyknosed Nuclei (%) [2]: 15% | Population Tubulin-Different-Phenotype (%) [2]: 34% | Total Cell Count [2]: 160 | Population Apoptotic (%) [3]: 91% | Population Fragmented Nuclei (%) [3]: 42% | Population Healthy Nuclei (%) [3]: 49% | Population Hoechst High Intensity Objects (%) [3]: 8% | Population Membrane Permeable-Phenotype (%) [3]: 0% | Population Mitochondria Different-Phenotype (%) [3]: 47% | Population Mitotic Cells (%) [3]: 8% | Population Normal (%) [3]: 91% | Population Pyknosed Nuclei (%) [3]: 8% | Population Tubulin-Different-Phenotype (%) [3]: 90% | Total Cell Count [3]: 158 | Population Apoptotic (%) [4]: 66% | Population Fragmented Nuclei (%) [4]: 65% | Population Healthy Nuclei (%) [4]: 29% | Population Hoechst High Intensity Objects (%) [4]: 16% | Population Membrane Permeable-Phenotype (%) [4]: 4% | Population Mitochondria Different-Phenotype (%) [4]: 13% | Population Mitotic Cells (%) [4]: 33% | Population Normal (%) [4]: 83% | Population Pyknosed Nuclei (%) [4]: 4% | Population Tubulin-Different-Phenotype (%) [4]: 79% | Total Cell Count [4]: 177 | Population Apoptotic (%) [5]: 70% | Population Fragmented Nuclei (%) [5]: 21% | Population Healthy Nuclei (%) [5]: 65% | Population Hoechst High Intensity Objects (%) [5]: 0% | Population Membrane Permeable-Phenotype (%) [5]: 0% | Population Mitochondria Different-Phenotype (%) [5]: 2% | Population Mitotic Cells (%) [5]: 29% | Population Normal (%) [5]: 99% | Population Pyknosed Nuclei (%) [5]: 12% | Population Tubulin-Different-Phenotype (%) [5]: 12% | Total Cell Count [5]: 139 | Population Apoptotic (%) [6]: 60% | Population Fragmented Nuclei (%) [6]: 29% | Population Healthy Nuclei (%) [6]: 57% | Population Membrane Permeable-Phenotype (%) [6]: 3% | Population Mitochondria Different-Phenotype (%) [6]: 7% | Population Mitotic Cells (%) [6]: 40% | Population Normal (%) [6]: 100% | Population Tubulin-Different-Phenotype (%) [6]: 39% | Total Cell Count [6]: 155 | Population Apoptotic (%) [7]: 77% | Population Fragmented Nuclei (%) [7]: 47% | Population Healthy Nuclei (%) [7]: 39% | Population Hoechst High Intensity Objects (%) [7]: 16% | Population Membrane Permeable-Phenotype (%) [7]: 1% | Population Mitochondria Different-Phenotype (%) [7]: 66% | Population Mitotic Cells (%) [7]: 22% | Population Normal (%) [7]: 83% | Population Pyknosed Nuclei (%) [7]: 12% | Population Tubulin-Different-Phenotype (%) [7]: 94% | Total Cell Count [7]: 206 | Population Apoptotic (%) [8]: 60% | Population Fragmented Nuclei (%) [8]: 69% | Population Healthy Nuclei (%) [8]: 27% | Population Hoechst High Intensity Objects (%) [8]: 21% | Population Membrane Permeable-Phenotype (%) [8]: 6% | Population Mitochondria Different-Phenotype (%) [8]: 34% | Population Mitotic Cells (%) [8]: 40% | Population Normal (%) [8]: 78% | Population Pyknosed Nuclei (%) [8]: 3% | Population Tubulin-Different-Phenotype (%) [8]: 84% | Total Cell Count [8]: 205 | Population Apoptotic (%) [9]: 66% | Population Fragmented Nuclei (%) [9]: 23% | Population Healthy Nuclei (%) [9]: 70% | Population Hoechst High Intensity Objects (%) [9]: 1% | Population Membrane Permeable-Phenotype (%) [9]: 0% | Population Mitochondria Different-Phenotype (%) [9]: 4% | Population Mitotic Cells (%) [9]: 33% | Population Normal (%) [9]: 98% | Population Pyknosed Nuclei (%) [9]: 6% | Population Tubulin-Different-Phenotype (%) [9]: 26% | Total Cell Count [9]: 144 | Population Apoptotic (%) [10]: 55% | Population Fragmented Nuclei (%) [10]: 25% | Population Healthy Nuclei (%) [10]: 68% | Population Membrane Permeable-Phenotype (%) [10]: 1% | Population Mitotic Cells (%) [10]: 44% | Population Pyknosed Nuclei (%) [10]: 5% | Total Cell Count [10]: 157 | Population Apoptotic (%) [11]: 68% | Population Fragmented Nuclei (%) [11]: 71% | Population Healthy Nuclei (%) [11]: 15% | Population Hoechst High Intensity Objects (%) [11]: 45% | Population Membrane Permeable-Phenotype (%) [11]: 15% | Population Mitochondria Different-Phenotype (%) [11]: 30% | Population Mitotic Cells (%) [11]: 31% | Population Normal (%) [11]: 54% | Population Pyknosed Nuclei (%) [11]: 12% | Population Tubulin-Different-Phenotype (%) [11]: 25% | Total Cell Count [11]: 235 | Population Apoptotic (%) [12]: 0% | Population Fragmented Nuclei (%) [12]: 88% | Population Healthy Nuclei (%) [12]: 11% | Population Hoechst High Intensity Objects (%) [12]: 38% | Population Membrane Permeable-Phenotype (%) [12]: 25% | Population Mitochondria Different-Phenotype (%) [12]: 12% | Population Mitotic Cells (%) [12]: 0% | Population Normal (%) [12]: 61% | Population Pyknosed Nuclei (%) [12]: 0% | Population Tubulin-Different-Phenotype (%) [12]: 56% | Total Cell Count [12]: 236
